# Screens: PubChem BioAssay, several laboratories
# A selection: hits, their analogues and other compounds. The true share with any hit is near 2.1%.
# UCH37 inh: inhibitors of human UCH37 deubiquitinase, primary screen, biochemical, Ub-AMC cleavage, fluorescence. AID 588478, 2011. Ubiquitin carboxyl-terminal hydrolase isozyme L5 (Homo sapiens), Q9Y5K5. inhibition, % (test concentration not listed). actives 0.33% (n = 330,000). purified proteasome/UCH37;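 active = mean inhibition over replicate wells above about 20%, limit read from the data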;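 note: 0% = compound-free wells with enzyme and 100% = wells lacking proteasome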
# Target sequence (Q9Y5K5 whole entry, looked up): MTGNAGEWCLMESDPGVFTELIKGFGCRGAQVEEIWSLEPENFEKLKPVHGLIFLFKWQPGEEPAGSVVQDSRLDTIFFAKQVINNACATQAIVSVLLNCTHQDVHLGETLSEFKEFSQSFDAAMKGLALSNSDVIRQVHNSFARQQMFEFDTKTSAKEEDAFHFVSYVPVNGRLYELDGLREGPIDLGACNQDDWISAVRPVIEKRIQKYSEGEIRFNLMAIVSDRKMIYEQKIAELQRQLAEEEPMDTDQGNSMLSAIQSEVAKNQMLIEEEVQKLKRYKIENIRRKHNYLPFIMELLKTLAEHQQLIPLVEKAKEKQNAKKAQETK
#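 system = Proteasome-associated human UCH37 deubiquitinase | amount = 0.15 nM proteasome as dispensed | medium = pH 7.4 Tris-HCl (50 mM) with ovalbumin, ATP-MgCl2, DTT | incubation = 30 min preincubation with enzyme, 25 min cleavage at room temperature | detection = AMC fluorescence 355/460 nm | read-out basis = percent inhibition | controls = no-proteasome and no-compound wells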
# beta cell repl: inducers of MIN6 beta-cell proliferation, primary screen, ATP luminescence, uHTS; proliferation, % at 10 µM; MIN6 cells proliferation, ATPlite luminescence, 48 h; cells starved in 0.2% serum; 100% = growth in 10% serum; actives 0.29% (n = 330,000);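 active = compounds whose signal lies at least 3.5 SD above the mean of all wells on their plate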;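 note: 0% = DMSO-treated cells in low-serum medium and 100% = 10% serum control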
# CRFBP-R2 agonist: agonists of CRF-BP/CRF-R2 complex, primary screen, cell-based, HEK293, calcium dye fluorescence, uHTS | AID 588473, 2011 | activation, % at 13.2 µM | calcium dye fluorescence (FLIPR); percent of saturating CRF peptide response | actives 0.46% (n = 350,000);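 active = activation of at least 50%, plus an integration ratio under a set limit after plate pattern correction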;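 note: plate controls were neutral control wells without compound for no effect and CRF at EC100 for full effect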
# iPSC survival up: enhancers of single-cell hiPSC survival, primary screen, ATPlite luminescence. 100% = ROCK inhibitor wells, 0% = DMSO. actives 0.044% (n = 360,000). survival enhancement, % at 20 µM; in the data active = survival enhancement above about 18%;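 note: cells exposed to compounds for 16 hours before the ATP read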
# CRFBP-R2 block: antagonists of CRF-BP/CRF-R2 complex, primary screen, cell-based, HEK293, calcium dye fluorescence, uHTS; CRF-induced calcium fluorescence; inhibition, % at 11.8 µM; actives 0.59% (n = 350,000);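 active = inhibition of the ligand-induced calcium signal above about 50% at the single tested concentration, limit read from the data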
# H9c2 protect: cardioprotection against H2O2-induced cell death, primary screen, uHTS, H9c2 cells, ATPLite luminescence; H9c2 cardiomyocytes, H2O2 injury protection, 2 h; protection from H2O2 cell death, % at 20 µM; actives 0.63% (n = 360,000); AID 588492, 2011;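 active = compounds giving at least 50% protection of heart cells from peroxide-induced death in the single-dose screen, raw or plate-pattern-corrected value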;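 note: 0% = DMSO wells with peroxide and 100% = DMSO wells without peroxide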
# * marks the source's active call; other numbers are inactive results; i = inactive; · = no result given.
SMILES,UCH37 inh,beta cell repl,CRFBP-R2 agonist,iPSC survival up,CRFBP-R2 block,H9c2 protect
CC(C(=O)Nc1sccc1C(N)=O)N1C(=O)C2CC=CCC2C1=O (stereo unspecified),5,-3,-3,2,63*,-1
CCOC(=O)CC(=O)CSc1ccc2nnc(-c3cccc(F)c3)n2n1,-15,-5,-1,-2,0,12
CC(C)(C)OC(=O)N1CCC(c2cc(=O)n3[nH]cc(C(=O)Nc4ccc(F)c(Cl)c4)c3n2)CC1,-3,-4,0,0,12,10
CCOc1cc(N2CCOCC2)c(OCC)cc1NC(=O)c1ccccc1C,2,-3,-1,0,-6,13
COc1cc(C(=O)Nc2nc(OC)c(-c3ccccc3)c(OC)n2)cc(OC)c1OC,2,0,0,-1,21,70*
CCCCCn1nc(-c2ccccc2)c2nc3ccccc3nc21,·,-6,176*,1,-256,-13
Cc1ccc(C(C)C)c(OCC(=O)NN=CC2CCCCC2)c1,4,·,·,·,·,·
COc1ccccc1C=NNc1nncc2ccccc12,6,·,·,·,·,·
CC[C@@]1(O)C(=O)OCc2c1cc1n(c2=O)Cc2cc3c(CN(C)C)c(O)ccc3nc2-1,-62,-8,231*,-3,-242,10
C(=Nc1nccs1)c1cccnc1,5,·,·,·,·,·
CCC(C)C(C)=NNC(=O)CSc1nc2ccccc2[nH]1 (stereo unspecified),4,·,·,·,·,·
Cc1nc(N(C)C)c2sc(=S)n(Cc3ccccc3)c2n1,6,-3,0,0,11,-6
Cc1ccc(N(CC(=O)NN=Cc2cc(C)n(-c3ccccc3C)c2C)S(C)(=O)=O)cc1,-1,·,·,·,·,·
COc1ccc(CNc2ccc(C)c(C)c2)c(OC)c1OC,1,-4,-1,-1,21,-11
CCOC(=O)C1=NN(C(=O)c2ccc(OC)cc2)C(O)(c2ccc(Cl)cc2)C1 (stereo unspecified),3,-4,80*,1,-4,7
COc1cccc2cc(-c3nc4ccccc4[nH]3)c(=O)oc12,-11,-4,-1,0,0,-13
O=P(O)(c1ccccc1)c1ccccc1O,-1,2,0,-2,-4,16
ON=Cc1cn(-c2ccccc2)nn1,4,·,·,·,·,·
Cc1ccccc1NC(=O)CC1SC(=Nc2nccs2)N(C)C1=O (stereo unspecified),5,·,·,·,·,·
CCN(CC)c1ccc2cc(-c3nc4ccccc4n3C)c(=O)oc2c1,-151,·,248*,-2,-239,-2
CCS(=O)(=O)Nc1ccc(-c2nc3cccnc3s2)cc1,i,-3,89*,-4,-15,-5
CCC(=O)Nc1nnc(SCC(=O)NCc2ccc3c(c2)OCO3)s1,1,3,-1,1,-1,2
CC(=NNc1nc(C(C)(C)C)cs1)c1ccc(O)cc1,3,·,·,·,·,·
O=C(O)CCC(=NNC(=O)c1cccs1)c1ccccc1,3,·,·,·,·,·
CCOC(=O)c1c(C)[nH]c(C)c1C(=O)CSc1nc2ccccc2n1CCC#N,3,2,0,2,-14,19
SMILES,UCH37 inh,beta cell repl,CRFBP-R2 agonist,iPSC survival up,CRFBP-R2 block,H9c2 protect
CCCn1c(=O)c2[nH]c(-c3ccc(OCC(=O)Nc4ccc(C#N)cc4)cc3)nc2n(CCC)c1=O,1,-1,-2,2,-36,94*
CCN(CC)c1ccc(/C=N/NC(=O)CNC(=O)C2COc3ccccc3O2)c(O)c1 (stereo unspecified),·,-6,-5,0,-10,66*
O=C(/C=C/c1ccc(O)cc1)c1ccc(NC2=C(N3CCCCC3)C(=O)c3ccccc3C2=O)cc1,22*,-4,0,-4,-26,-22
COc1ccc(OC)c(/C=C2/Sc3ccccc3C2=O)c1,3,-1,197*,0,-207,-4
CC[n+]1c(/C=C/C=C/N(C(C)=O)c2ccccc2)sc2cc(OC)ccc21,14,·,146*,·,-127,·
CCc1nc(N2CCN(C(=O)c3ccco3)CC2)c2oc3ccccc3c2n1,0,·,0,-1,50,51*
Cc1cc(O)c(C2(O)C(=O)Nc3cc(Br)ccc32)cc1C (stereo unspecified),5,-5,4,-1,121*,-8
CCOC(=O)c1c(-c2ccccc2)csc1NC(=O)CCN1C(=O)c2ccccc2C1=O,-1,0,-2,-4,-4,6
CCOc1cc(N2CCOCC2)c(OCC)cc1NC(=O)c1ccc(OCc2c(C)noc2C)c(OC)c1,-12,2,-4,0,5,63*
CCOc1ccc(C(Nc2cccnc2)c2cc(Cl)c3cccnc3c2O)cc1 (stereo unspecified),22*,-6,1,1,-3,38
O=C(O)c1cccc(NN=Cc2ccc(OC(F)(F)F)cc2)c1,10,·,·,·,·,·
O=C(Nc1nnc(S(=O)(=O)N2CCCCC2)s1)c1cccc(Br)c1,1,-6,14,-3,58*,-21
CCOC(=O)c1ccc(-c2ccc(/C=C(\C#N)C(=O)NCC3CCCO3)o2)cc1 (stereo unspecified),·,-4,2,-2,-8,52*
O=CN1CCCN(Cc2nc(-c3cccc(Cl)c3)no2)CC1,30*,1,1,10,2,-11
Cn1c(=O)n(Cc2ccccc2Cl)c2ccccc21,4,2,0,1,53*,12
Cc1[nH]c2ccccc2c1C(=O)CN1C(=O)NC(C)(c2ccc(Cl)cc2Cl)C1=O (stereo unspecified),1,-5,67*,1,-199,21
COc1ccc([N+](=O)[O-])cc1NC(=O)CSCc1ccccc1,4,2,-1,-1,37,0
COc1ccc2c(C)cc(SCC#N)nc2c1,-3,2,2,-1,7,-3
Oc1c(Cl)cc(Cl)cc1C=Nc1ccc(N2CCOCC2)cc1,1,-3,3,-1,1,65*
Cc1cc(C)cc(OCC(=O)Nc2nc(-c3ccccn3)cs2)c1,6,-4,0,0,8,41
COc1ccc2[nH]c(=O)c(CN(Cc3cccs3)S(=O)(=O)c3cccc4nsnc34)cc2c1,2,-3,0,0,-11,73*
COc1cc2[nH]c3c(=O)n4c(nc3c2cc1OC)SCCC4,-25,4,44,-2,93*,17
COc1ccc(NC(=O)Nc2nnc(C(C)(C)C)s2)cc1,2,1,4,0,58*,-2
CCCCCC/C(=N/O)c1ccccn1,·,-2,-1,0,59*,47
CCOC(=O)C1=C(C)N=c2sc(=Cc3ccc(OCC(=O)O)c(OC)c3)c(=O)n2C1c1ccc(Cl)cc1 (stereo unspecified),14,·,·,·,·,·
Cc1ccc2c(c1)N(C(=O)CCC(=O)N1CCN(c3ccccn3)CC1)CCO2,0,-2,55*,0,-31,14
Nc1ccc(C(=O)NN=Cc2cn(Cc3ccccc3)c3ccccc23)cc1,-12,·,·,·,·,·
